Experimental data reported in ChEMBL document CHEMBL3046450, “Pyrrole- and dihydropyrrole-fused neonicotinoids: design, synthesis, and insecticidal evaluation” (2013).
Values after ≈ are worked out from the molar mass of the structure shown.

How the values were obtained:
Aphis craccivora [1] = assay: Insecticidal activity against Aphis craccivora (cowpea aphid) assessed as mortality; assay type: functional
How it was run: (§1)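 Compounds dissolved in DMF, then diluted with water containing Triton X-100 (0.1 mg L−1) to test concentrations of 500.0, 250.0 and 125.0 mg L−1, plus others; mortality of cowpea aphids was scored.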

Aphis craccivora [2] = assay: Insecticidal activity against Aphis craccivora (cowpea aphid) assessed as mortality at 500 mg/l; assay type: functional; how it was run: as §1

CC1(O)C(O)C([N+](=O)[O-])=C2N(Cc3ccc(Cl)nc3)CCN21 (stereo unspecified)
LC50 (Aphis craccivora [1]): 2 µg/mL (≈ 6.12 µM)
Activity (Aphis craccivora [2]): 100%

CC12OCCOC1C([N+](=O)[O-])=C1N(Cc3ccc(Cl)nc3)CCN12 (stereo unspecified)
LC50 (Aphis craccivora [1]): 10 µg/mL (≈ 28.3 µM)
Activity (Aphis craccivora [2]): 100%

CCCCOC1C([N+](=O)[O-])=C(N(CC)Cc2ccc(Cl)nc2)N(C)C1(C)O (stereo unspecified)
Activity (Aphis craccivora [2]): 16.4%

CCN(Cc1ccc(Cl)nc1)c1c([N+](=O)[O-])c(OC)c(C)n1C
Activity (Aphis craccivora [2]): 91%

CCOC1C([N+](=O)[O-])=C2N(Cc3ccc(Cl)nc3)CCN2C1(C)OCC (stereo unspecified)
LC50 (Aphis craccivora [1]): 0.6 µg/mL (≈ 1.57 µM)
Activity (Aphis craccivora [2]): 100%

CCCOc1c([N+](=O)[O-])c(N(CC)Cc2ccc(Cl)nc2)n(C)c1C
Activity (Aphis craccivora [2]): 77%

CCOc1c([N+](=O)[O-])c2n(c1C)CCN2Cc1ccc(Cl)nc1
LC50 (Aphis craccivora [1]): 37.3 µg/mL (≈ 111 µM)
Activity (Aphis craccivora [2]): 100%

CCCCOC1C([N+](=O)[O-])=C2N(Cc3ccc(Cl)nc3)CCN2C1(C)OCCCC (stereo unspecified)
LC50 (Aphis craccivora [1]): 3.4 µg/mL (≈ 7.75 µM)
Activity (Aphis craccivora [2]): 100%

CCCOC1C([N+](=O)[O-])=C2N(Cc3ccc(Cl)nc3)CCN2C1(C)OCCC (stereo unspecified)
LC50 (Aphis craccivora [1]): 0.8 µg/mL (≈ 1.95 µM)
Activity (Aphis craccivora [2]): 100%

CCCCOc1c([N+](=O)[O-])c2n(c1C)CCN2Cc1ccc(Cl)nc1
LC50 (Aphis craccivora [1]): 39.5 µg/mL (≈ 108 µM)
Activity (Aphis craccivora [2]): 100%

O=[N+]([O-])/N=C1\NCCN1Cc1ccc(Cl)nc1 [IMIDACLOPRID]
LC50 (Aphis craccivora [1]): 8.9 µg/mL (≈ 34.8 µM)
Activity (Aphis craccivora [2]): 100%

CCOC1C([N+](=O)[O-])=C(N(CC)Cc2ccc(Cl)nc2)N(C)C1(C)O (stereo unspecified)
Activity (Aphis craccivora [2]): 29.7%

CC1C(=O)C([N+](=O)[O-])=C2N(Cc3ccc(Cl)nc3)CCN21 (stereo unspecified)
LC50 (Aphis craccivora [1]): 43.5 µg/mL (≈ 141 µM)
Activity (Aphis craccivora [2]): 100%

CCOc1c([N+](=O)[O-])c(N(CC)Cc2ccc(Cl)nc2)n(C)c1C
Activity (Aphis craccivora [2]): 84%

COc1c([N+](=O)[O-])c2n(c1C)CCN2Cc1ccc(Cl)nc1
LC50 (Aphis craccivora [1]): 14.6 µg/mL (≈ 45.2 µM)
Activity (Aphis craccivora [2]): 100%

COC1C([N+](=O)[O-])=C2N(Cc3ccc(Cl)nc3)CCN2C1(C)OC (stereo unspecified)
LC50 (Aphis craccivora [1]): 0.7 µg/mL (≈ 1.97 µM)
Activity (Aphis craccivora [2]): 100%

CC12OCCCCOC1C([N+](=O)[O-])=C1N(Cc3ccc(Cl)nc3)CCN12 (stereo unspecified)
LC50 (Aphis craccivora [1]): 14.8 µg/mL (≈ 38.9 µM)
Activity (Aphis craccivora [2]): 100%

CC12OCCCOC1C([N+](=O)[O-])=C1N(Cc3ccc(Cl)nc3)CCN12 (stereo unspecified)
LC50 (Aphis craccivora [1]): 11.1 µg/mL (≈ 30.3 µM)
Activity (Aphis craccivora [2]): 100%

CCCOC1C([N+](=O)[O-])=C(N(CC)Cc2ccc(Cl)nc2)N(C)C1(C)O (stereo unspecified)
Activity (Aphis craccivora [2]): 19%

CCCOc1c([N+](=O)[O-])c2n(c1C)CCN2Cc1ccc(Cl)nc1
LC50 (Aphis craccivora [1]): 24.5 µg/mL (≈ 69.8 µM)
Activity (Aphis craccivora [2]): 100%

CCN(Cc1ccc(Cl)nc1)C1=C([N+](=O)[O-])C(OC(C)C)C(C)(O)N1C (stereo unspecified)
Activity (Aphis craccivora [2]): 21.2%

CCN(Cc1ccc(Cl)nc1)C1=C([N+](=O)[O-])C(OC)C(C)(O)N1C (stereo unspecified)
Activity (Aphis craccivora [2]): 21.6%
